According to ChEMBL document CHEMBL3286357, “Design, synthesis and pharmacological evaluation of novel substituted quinoline-2-carboxamide derivatives as human dihydroorotate dehydrogenase (hDHODH) inhibitors and anticancer agents” (Eur J Med Chem, 2014):

Tests used:
[1] = Antiproliferative activity against human Hep3B cells at 3.7 ug/ml for 24 hrs by MTT assay; assay type: functional, Hep 3B2
Summary of the method: (§1)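 HEP-3B or A-375 cells were grown in DMEM with 10% FBS, 5% HBSS, penicillin, streptomycin and amphotericin B at 37 C and 5% CO2. Cells were seeded at 2 × 10^4 per well and preincubated for 24 h. They were then exposed to ten 1:3 serial dilutions from a top concentration of 100, made from 2% DMSO stocks. MTT was added for 3 h, formazan was dissolved in DMSO, and A550 was read. Wells were run in triplicate across three independent experiments. IC50 came from dose-response curves.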

[2] = Antiproliferative activity against human Hep3B cells at 0.41 ug/ml for 24 hrs by MTT assay; assay type: functional, Hep 3B2; summary of the method: as §1
[3] = Antiproliferative activity against human Hep3B cells at 0.14 ug/ml for 24 hrs by MTT assay; assay type: functional, Hep 3B2; summary of the method: as §1
[4] = Antiproliferative activity against human Hep3B cells at 0.01 ug/ml for 24 hrs by MTT assay; assay type: functional, Hep 3B2; summary of the method: as §1
[5] = Antiproliferative activity against human Hep3B cells at 0.02 ug/ml for 24 hrs by MTT assay; assay type: functional, Hep 3B2; summary of the method: as §1
[6] = target: Dihydroorotate dehydrogenase (quinone), mitochondrial (Homo sapiens, UniProt Q02127); assay: Inhibition of recombinant human DHODH activity after 20 mins by DCIP dye based colorimetric analysis in presence of 1 mM L-dihydroorotate and 0.1 mM CqD
Dihydroorotate dehydrogenase (quinone), mitochondrial, sequence (Q02127 whole entry): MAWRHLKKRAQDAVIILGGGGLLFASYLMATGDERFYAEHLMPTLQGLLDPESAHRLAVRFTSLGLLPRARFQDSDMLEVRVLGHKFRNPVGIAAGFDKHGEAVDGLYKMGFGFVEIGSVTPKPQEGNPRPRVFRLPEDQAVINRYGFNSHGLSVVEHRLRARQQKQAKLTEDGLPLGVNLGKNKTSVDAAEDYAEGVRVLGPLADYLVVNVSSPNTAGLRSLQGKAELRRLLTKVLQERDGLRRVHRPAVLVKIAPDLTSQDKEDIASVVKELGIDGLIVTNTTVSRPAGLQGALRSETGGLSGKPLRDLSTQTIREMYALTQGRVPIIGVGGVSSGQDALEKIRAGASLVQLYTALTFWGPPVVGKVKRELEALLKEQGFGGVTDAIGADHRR

A-375 (human melanoma) = assay: Antiproliferative activity against human A375 cells for 24 hrs by MTT assay; conditions: A-375, 24 h
A-375 [7] = assay: Antiproliferative activity against human A375 cells at 33.33 ug/ml for 24 hrs by MTT assay; assay type: functional; conditions: A-375, 24 h; summary of the method: as §1
A-375 [8] = assay: Antiproliferative activity against human A375 cells at 0.05 ug/ml for 24 hrs by MTT assay; assay type: functional; conditions: A-375, 24 h; summary of the method: as §1
A-375 [9] = assay: Antiproliferative activity against human A375 cells at 0.02 ug/ml for 24 hrs by MTT assay; assay type: functional; conditions: A-375, 24 h; summary of the method: as §1
A-375 [10] = assay: Antiproliferative activity against human A375 cells at 0.41 ug/ml for 24 hrs by MTT assay; assay type: functional; conditions: A-375, 24 h; summary of the method: as §1
[11] = Retention time of compound by HPLC analysis; assay type: physicochemical
[12] = Antiproliferative activity against human Hep3B cells at 11.11 ug/ml for 24 hrs by MTT assay; assay type: functional, Hep 3B2; summary of the method: as §1
A-375 [13] = assay: Antiproliferative activity against human A375 cells at 1.23 ug/ml for 24 hrs by MTT assay; assay type: functional; conditions: A-375, 24 h; summary of the method: as §1
A-375 [14] = assay: Antiproliferative activity against human A375 cells at 3.7 ug/ml for 24 hrs by MTT assay; assay type: functional; conditions: A-375, 24 h; summary of the method: as §1
A-375 [15] = assay: Antiproliferative activity against human A375 cells at 11.11 ug/ml for 24 hrs by MTT assay; assay type: functional; conditions: A-375, 24 h; summary of the method: as §1
[16] = Antiproliferative activity against human Hep3B cells at 0.05 ug/ml for 24 hrs by MTT assay; assay type: functional, Hep 3B2; summary of the method: as §1
HEP-3B (human hepatoma) = assay: Antiproliferative activity against human Hep3B cells for 24 hrs by MTT assay
A-375 [17] = assay: Antiproliferative activity against human A375 cells at 0.14 ug/ml for 24 hrs by MTT assay; assay type: functional; conditions: A-375, 24 h; summary of the method: as §1
[18] = Antiproliferative activity against human Hep3B cells at 33.33 ug/ml for 24 hrs by MTT assay; assay type: functional, Hep 3B2; summary of the method: as §1
A-375 [19] = assay: Antiproliferative activity against human A375 cells at 0.01 ug/ml for 24 hrs by MTT assay; assay type: functional; conditions: A-375, 24 h; summary of the method: as §1
[20] = Antiproliferative activity against human Hep3B cells at 100 ug/ml for 24 hrs by MTT assay; assay type: functional, Hep 3B2; summary of the method: as §1
[21] = Antiproliferative activity against human Hep3B cells at 1.23 ug/ml for 24 hrs by MTT assay; assay type: functional, Hep 3B2; summary of the method: as §1
A-375 [22] = assay: Antiproliferative activity against human A375 cells at 100 ug/ml for 24 hrs by MTT assay; assay type: functional; conditions: A-375, 24 h; summary of the method: as §1

| SMILES | inhibition at 3.7 µg/mL [1] [%] | inhibition at 0.41 µg/mL [2] [%] | inhibition at 0.14 µg/mL [3] [%] | inhibition at 0.01 µg/mL [4] [%] | inhibition at 0.02 µg/mL [5] [%] | IC50 [6] [nM] | IC50 (A-375 (human melanoma)) [µM] | inhibition at 33.33 µg/mL (A-375 [7]) [%] | inhibition at 0.05 µg/mL (A-375 [8]) [%] | inhibition at 0.02 µg/mL (A-375 [9]) [%] | inhibition at 0.41 µg/mL (A-375 [10]) [%] | Retention_time [11] [min] | inhibition at 11.11 µg/mL [12] [%] | inhibition at 1.23 µg/mL (A-375 [13]) [%] | inhibition at 3.7 µg/mL (A-375 [14]) [%] | inhibition at 11.11 µg/mL (A-375 [15]) [%] | inhibition at 0.05 µg/mL [16] [%] | IC50 (HEP-3B (human hepatoma)) [µM] | inhibition at 0.14 µg/mL (A-375 [17]) [%] | inhibition at 33.33 µg/mL [18] [%] | also measured |
| --- | --- | --- | --- | --- | --- | --- | --- | --- | --- | --- | --- | --- | --- | --- | --- | --- | --- | --- | --- | --- | --- |
| COc1ccc2nc(C(=O)Nc3c(F)cc(-c4cccc(F)c4)cc3F)c(C)c(O)c2c1 | 25.2 | 4.5 | 2.68 | 0.105 | 0.87 | 940 | 5.03 | 64.9 | 6.38 | 2.13 | 28.7 | 7.1 | 29.3 | 36.2 | 49.9 | 57.2 | 1.35 | 6.98 | 11.6 | 31.2 | inhibition at 0.01 µg/mL (A-375 [19]): 0.79%; inhibition at 100 µg/mL [20]: 46.2%; inhibition at 1.23 µg/mL [21]: 13.3%; inhibition at 100 µg/mL (A-375 [22]): 96.8% |
| Cc1c(C(=O)Nc2c(F)cc(-c3cccc(F)c3)cc2F)nc2ccc(C(F)(F)F)cc2c1O | 31.2 | 9.38 | 2.65 | -0.33 | 0.06 | 6090 | 29.9 | 61.3 | 3.47 | 1.28 | 16.5 | 7 | 36.2 | 21.2 | 34.3 | 46.3 | 1.35 | 12.6 | 9.37 | 45.2 | inhibition at 0.01 µg/mL (A-375 [19]): 0.16%; inhibition at 100 µg/mL [20]: 68.4%; inhibition at 1.23 µg/mL [21]: 15.3%; inhibition at 100 µg/mL (A-375 [22]): 95.2% |
| Cc1c(C(=O)Nc2c(F)cc(-c3cccc(F)c3)cc2F)nc2ccc(F)cc2c1C(=O)O | 11.2 | 1.06 | 0.65 | -0.35 | -0.13 | 4580 | 14.7 | 41.3 | 0.37 | -0.22 | 3.02 | 7.2 | 26.3 | 16.3 | 24.5 | 36.2 | 0.05 | 81.9 | 1.05 | 34.3 | inhibition at 0.01 µg/mL (A-375 [19]): -0.56%; inhibition at 100 µg/mL [20]: 65.2%; inhibition at 1.23 µg/mL [21]: 2.45%; inhibition at 100 µg/mL (A-375 [22]): 64.3% |
| Cc1c(C(=O)Nc2c(F)cc(-c3cccc(F)c3)cc2F)nc2ccc(OC(F)(F)F)cc2c1C(=O)O | 29.8 | 15.3 | 7.28 | 0.45 | 1.22 | 1500 | 4.8 | 53.1 | 1.06 | 0.95 | 15.2 | 6.9 | 37.3 | 24.4 | 37.9 | 42.4 | 3.05 | 22 | 3.06 | 46.2 | inhibition at 0.01 µg/mL (A-375 [19]): -0.11%; inhibition at 100 µg/mL [20]: 75.3%; inhibition at 1.23 µg/mL [21]: 21.2%; inhibition at 100 µg/mL (A-375 [22]): 68.8% |
| Cc1c(C(=O)Nc2c(F)cc(-c3cccc(F)c3)cc2F)nc2ccc(C(F)(F)F)cc2c1C(=O)O | 21.3 | 6.42 | 2.13 | 0.2 | 1.15 | 3440 | 7.57 | 51 | 1.04 | 0.37 | 7.82 | 6.8 | 31.2 | 18.3 | 27.8 | 45.4 | 1.68 | 42.8 | 2.56 | 43.3 | inhibition at 0.01 µg/mL (A-375 [19]): 0.12%; inhibition at 100 µg/mL [20]: 72.3%; inhibition at 1.23 µg/mL [21]: 17.2%; inhibition at 100 µg/mL (A-375 [22]): 61.3% |
| COc1ccc2nc(C(=O)Nc3ccc(-c4ccccc4)cc3)c(C)c(C(=O)O)c2c1 | 19.4 | 5.31 | 2.01 | -0.12 | 0.05 | 1090 | 9.43 | 58.3 | 1.26 | 0.68 | 11.3 | 7.4 | 28.3 | 21.3 | 33.6 | 47.9 | 0.65 | > 100 | 3.65 | 33.6 | inhibition at 0.01 µg/mL (A-375 [19]): 0.35%; inhibition at 100 µg/mL [20]: 72.5%; inhibition at 1.23 µg/mL [21]: 11.2%; inhibition at 100 µg/mL (A-375 [22]): 70.2% |
